Values after ≈ are worked out from the molar mass of the structure shown. Active and inactive are the calls of the source. The rule behind the calls is not given here. Square brackets hold non-standard residues; d marks the D form. Peptide text beside a SMILES is read from it.
Tests used:
Staphylococcus aureus [1] = assay: Bactericidal activity against Staphylococcus aureus ATCC 25923 assessed as inhibition of bacterial growth at MIC concentration incubated for 48 hrs by broth microdilution assay; assay type: functional, organism-based
In short: (§1)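 From broth-microdilution wells showing no growth, 10 µL was spotted onto agar and incubated 48 h at 37 °C. Plates were inspected for colonies. Fidaxomicin at 1 µM served as control.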

Staphylococcus aureus [2] = assay: Antibacterial activity against Staphylococcus aureus ATCC 25923 assessed as reduction in bacterial growth at MIC concentration measured after 24 hrs by time-kill kinetic analysis; assay type: functional, organism-based
In short: (§2)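 Samples (5 µL) taken at 0, 1, 2, 4, 6, 12, 18 and 24 h, tenfold diluted in 0.85% NaCl, and plated on TSA overnight at 37 °C for CFU counts. Two independent duplicates.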

Salmonella enterica [3] = assay: Bactericidal activity against Salmonella enterica ATCC 13314 assessed as inhibition of bacterial growth at MIC concentration incubated for 48 hrs by broth microdilution assay; assay type: functional, organism-based; in short: as §1
Listeria monocytogenes = assay: Bactericidal activity against Listeria monocytogenes ATCC 15313 assessed as inhibition of bacterial growth at MIC concentration incubated for 48 hrs by broth microdilution assay; assay type: functional, organism-based; in short: as §1
Pseudomonas aeruginosa [4] = assay: Bactericidal activity against Pseudomonas aeruginosa BAA 1744 assessed as inhibition of bacterial growth at MIC concentration incubated for 48 hrs by broth microdilution assay; assay type: functional, organism-based; in short: as §1
Escherichia coli = assay: Bactericidal activity against Escherichia coli ATCC 33694 assessed as inhibition of bacterial growth at MIC concentration incubated for 48 hrs by broth microdilution assay; assay type: functional, organism-based; in short: as §1
Staphylococcus aureus [5] = assay: Antibacterial activity against Staphylococcus aureus ATCC 25923 assessed as reduction in surviving bacteria at MIC concentration measured within 6 hrs by time-kill kinetic analysis; assay type: functional; in short: as §2
Enterococcus faecium [6] = assay: Bactericidal activity against vancomycin resistant Enterococcus faecium BAA 2317 assessed as inhibition of bacterial growth at MIC concentration incubated for 48 hrs by broth microdilution assay; assay type: functional, organism-based
In short: (§3)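 Plates were incubated 48 h at 37 °C and examined for colonies. A fidaxomicin-treated culture at 1 µM served as the control.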

Staphylococcus aureus [7] = assay: Induction of morphological changes in Staphylococcus aureus ATCC 25923 assessed as cell damage at MIC concentration by transmission electron microscopic analysis; assay type: functional, organism-based
In short: (§4)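 Cells were pelleted at 4 °C, washed in 0.1 M PBS pH 7.2, and fixed overnight (4% formaldehyde, 1.25% glutaraldehyde, ruthenium red). Post-fixed in 1% OsO4, dehydrated through ethanol, embedded in epoxy resin and imaged by TEM.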

[8] = Retention time of compound by RP-HPLC analysis; assay type: physicochemical
In short: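 Analytical reversed-phase HPLC.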

Enterococcus faecium [9] = assay: Antibacterial activity against vancomycin resistant Enterococcus faecium BAA 2317 assessed as inhibition of bacterial growth incubated for 24 hrs by absorbance based microplate reader analysis; assay type: functional; conditions: read-out: MIC100
In short: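 Broth microdilution. A single colony was grown 24 h in its recommended broth, then diluted 1:10 000 in the same medium. Peptide serial dilutions were added from DMSO stock at 4 µL per 196 µL inoculated medium. Plates were incubated aerobically or anaerobically as each pathogen requires, at 37 °C for 24 h, and OD600 was read. MIC was the lowest concentration giving 100% growth inhibition. Duplicate wells; assay repeated five times independently.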

Staphylococcus aureus [10] = assay: Induction of morphological changes in Staphylococcus aureus ATCC 25923 assessed as appearance of detached fragments at MIC concentration by transmission electron microscopic analysis; assay type: functional, organism-based; in short: as §4
Staphylococcus aureus [11] = assay: Induction of morphological changes in Staphylococcus aureus ATCC 25923 assessed as leakage of intracellular content at MIC concentration by transmission electron microscopic analysis; assay type: functional, organism-based; in short: as §4
Staphylococcus aureus [12] = assay: Bactericidal activity against methicillin resistant Staphylococcus aureus BAA 2313 assessed as inhibition of bacterial growth at MIC concentration incubated for 48 hrs by broth microdilution assay; assay type: functional, organism-based; in short: as §3
Staphylococcus aureus [13] = assay: Induction of morphological changes in Staphylococcus aureus ATCC 25923 assessed as extracellular protrusions by measuring fragments of lysed cell wall at MIC concentration by transmission electron microscopic analysis; assay type: functional, organism-based; in short: as §4
Staphylococcus aureus [14] = assay: Antibacterial activity against Staphylococcus aureus ATCC 25923 assessed as reduction in colony forming units at MIC concentration measured after 2 hrs by time-kill kinetic analysis; assay type: functional; in short: as §2
Salmonella enterica [15] = assay: Antibacterial activity against Salmonella enterica ATCC 13314 assessed as inhibition of bacterial growth incubated for 24 hrs by absorbance based microplate reader analysis; assay type: functional
In short: (§5)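 Broth microdilution. An overnight single-colony culture in recommended broth was diluted 1:10 000, and peptide serial dilutions in DMSO were added (4 µL into 196 µL). Plates incubated 24 h at 37 °C, aerobic or anaerobic as required, then OD600 read. Inhibition was calculated against pathogen-only and blank wells.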

Clostridioides difficile [16] = assay: Bactericidal activity against Clostridium difficile ATCC 43602 assessed as inhibition of bacterial growth at MIC concentration incubated for 48 hrs by broth microdilution assay; assay type: functional, organism-based; in short: as §1
Staphylococcus aureus [17] = assay: Induction of morphological changes in Staphylococcus aureus ATCC 25923 assessed as disintegration of cells at MIC concentration by transmission electron microscopic analysis; assay type: functional, organism-based; in short: as §4
Staphylococcus aureus [18] = assay: Induction of morphological changes in Staphylococcus aureus ATCC 25923 assessed as deformation of cells at MIC concentration by transmission electron microscopic analysis; assay type: functional, organism-based; in short: as §4
Staphylococcus aureus [19] = assay: Induction of morphological changes in Staphylococcus aureus ATCC 25923 assessed as fragmentation of intracellular content at MIC concentration by transmission electron microscopic analysis; assay type: functional, organism-based; in short: as §4
Clostridioides difficile [20] = assay: Antibacterial activity against Clostridium difficile ATCC 43602 assessed as inhibition of bacterial growth incubated for 24 hrs by absorbance based microplate reader analysis; assay type: functional; conditions: read-out: MIC100
Staphylococcus aureus [21] = assay: Induction of morphological changes in Staphylococcus aureus ATCC 25923 assessed as cell wall lysis at MIC concentration by transmission electron microscopic analysis; assay type: functional, organism-based; in short: as §4
Staphylococcus aureus [22] = assay: Induction of morphological changes in Staphylococcus aureus ATCC 25923 assessed as detachment of pieces from cell wall at MIC concentration by transmission electron microscopic analysis; assay type: functional, organism-based; in short: as §4
Staphylococcus aureus [23] = assay: Antibacterial activity against Staphylococcus aureus ATCC 25923 assessed as reduction in surviving bacteria at MIC concentration measured after 12 hrs by time-kill kinetic analysis; assay type: functional; in short: as §2
Caco-2 = assay: Anti-inflammatory activity in human Caco-2 cells infected with Clostridium difficile ATCC 43602 assessed as reduction in TNFalpha level at MIC concentration by ELISA relative to control; assay type: functional; design: scale not given: the % may be the effect or the level left
In short: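 Caco-2 cells grown in DMEM + 10% FBS, 37 °C, 5% CO2, to 90% confluence, then seeded 30 000 cells/well and held 24 h. C. difficile was grown overnight anaerobically in meat broth, washed in PBS, and 1 µL of 0.5 OD600 culture added per 300 µL medium. […] Cytokine in supernatant measured by ELISA; three independent replicates.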

Pseudomonas aeruginosa [24] = assay: Antibacterial activity against Pseudomonas aeruginosa BAA 1744 assessed as inhibition of bacterial growth incubated for 24 hrs by absorbance based microplate reader analysis; assay type: functional; conditions: read-out: MIC100; in short: as §5

Row | Compound | Activity (Staphylococcus aureus [1]) | Activity (Staphylococcus aureus [2]) | Activity (Salmonella enterica [3]) | Activity (Listeria monocytogenes) | Activity (Pseudomonas aeruginosa [4]) | Activity (Escherichia coli) | Activity (Enterococcus faecium [6]) | Retention_time [8] [min] | Activity (Staphylococcus aureus [11]) | Activity (Staphylococcus aureus [12]) | Activity (Staphylococcus aureus [14]) [log10CFU/ml] | Activity (Salmonella enterica [15]) | Activity (Clostridioides difficile [16]) | other results
1 | CC[C@H](C)[C@@H]1NC(=O)CNC(=O)CNC(=O)[C@H](CO)NC(=O)[C@H]([C@@H](C)CC)NC(=O)[C@H](CCCCN)NC(=O)[C@H](CO)NC(=O)[C@H](CC(C)C)NC(=O)[C@@H](C(C)C)NC(=O)[C@@H]2CCCN2C(=O)[C@H]([C@@H](C)CC)NC(=O)[C@H](C(C)C)NC(=O)[C@H](CC(C)C)NC(=O)[C@@H]2CCCN2C(=O)CNC1=O (cyclo(LSKISGGIGPLVIP[dV])) | Active | Active | Active | Active | Active | Active | Active | 17.76 | Active | Active | 3 | inactive | Active | Activity (Staphylococcus aureus [5]): 5 log10CFU/ml; Activity (Staphylococcus aureus [7]): Active; MIC (Enterococcus faecium [9]): 1.5 µM (≈ 2.15 µg/mL); Activity (Staphylococcus aureus [10]): Active; Activity (Staphylococcus aureus [13]): Active
2 | H-LSKISGGIGPLVIPV-NH2 | Active | Active | Active | Active | Active | Active | Active | 14.51 | Active | Active | 2 | inactive | Active | Activity (Staphylococcus aureus [17]): Active; Activity (Staphylococcus aureus [18]): Active; Activity (Staphylococcus aureus [19]): Active; MIC (Clostridioides difficile [20]): 0.9 µM; Activity (Staphylococcus aureus [21]): Active; Activity (Staphylococcus aureus [22]): Active; Activity (Staphylococcus aureus [23]): 5 log10CFU/ml; Activity (Caco-2): 10%; MIC (Pseudomonas aeruginosa [24]): 9.3 µM
